# Rows were chosen to be rich in hits. Some 6.4% of all compounds tested hit in one or more screens of this group.
# WT yeast gro inh = growth inhibition of WT yeast, mitochondrial fusion screen; inhibition, % at 10 µM; mitochondrial fusion phenotypic screen, WT strain; AID 1362; 190,000 compounds, 2.1% hits; in the data active = inhibition above about 58%; tested in S. cerevisiae
# CHOP inhibitor = inhibitors of CHOP induction in ER stress response; CHO-K1 CHOP-promoter luciferase, tunicamycin-induced, 15-18 h; inhibition, % at 10 µM; 220,000 compounds, 3.8% hits; AID 2732;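 active = compounds that reduced the stress-induced luciferase reporter signal by more than about 70% of percent inhibition, limit read from the data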;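 note: 0% = tunicamycin plus vehicle and 100% = wells without tunicamycin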
# EBV gp42 block = blocks Epstein-Barr virus glycoprotein 42 binding. Q1HVG2. Fluorescence polarization binding assay, mP read-out. inhibition, % (tested at 21.74 µM). 220,000 compounds, 0.42% hits. AID 1085; in the data active = inhibition above about 50%
# Target sequence (Q1HVG2 whole entry, looked up): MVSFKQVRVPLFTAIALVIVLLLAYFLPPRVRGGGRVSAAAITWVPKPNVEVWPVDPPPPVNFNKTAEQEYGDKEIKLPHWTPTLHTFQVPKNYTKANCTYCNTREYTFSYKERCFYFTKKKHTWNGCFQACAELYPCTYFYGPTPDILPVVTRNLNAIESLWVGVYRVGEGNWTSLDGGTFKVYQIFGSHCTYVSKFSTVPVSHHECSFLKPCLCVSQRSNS
# GRIN3A LBD mod = modulators (binders) of human NR3A ligand-binding domain | AID 1259313 | 340,000 compounds, 2.5% hits | NR3A LBD differential scanning fluorimetry, Tm shift; 0% = protein alone, 100% = glycine-bound protein | Tm shift relative to glycine control, % at 25 µM;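 active = melting temperature shift of at least 10% of the positive control shift, at one fixed dose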
# TbMetRS inhib = Trypanosoma brucei MetRS inhibition; 360,000 compounds, 0.4% hits; inhibition, % at 11.9 µM; purified T. brucei MetRS, ATP depletion, Kinase-Glo luminescence; AID 624268;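 active = inhibition above a per-plate cutoff of the control wells' mean inhibition plus 3 SD, cut at about 5.5% in these data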;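 note: 0% = DMSO wells median and 100% = median of wells with control inhibitor compound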
#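 Material – parasite MetRS enzyme · Medium – HEPES-MgCl2-KCl buffer plus DTT, spermine, BSA, pyrophosphatase · Reagent – ATP, methionine and E. coli bulk tRNA substrates · Times – 15 min enzyme-compound preincubation, 2 h reaction, 10 min detection, 25 °C · Measured by – luminescence of leftover ATP · Evaluation – percent inhibition relative to median high and low control wells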
# MPTP block = inhibitors of mitochondrial permeability transition pore | inhibition, % at 10 µM | isolated mouse mitochondria, Ca2+ swelling absorbance, 30 min | AID 602449 | 360,000 compounds, 1.4% hits;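 active = inhibition of 50% or more, scaled per plate between neutral and stimulator controls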;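 note: 0% = DMSO wells given calcium and 100% = 1 mM EGTA wells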
# MPTP counter = Rhodamine 123 counter-screen of mitochondrial pore hits; shares compounds with MPTP block; isolated mitochondria, membrane potential, Rhodamine 123 fluorescence; inhibition, % at 10 µM; 5,000 compounds, 78% hits; AID 624504; in the data active = inhibition above about 22%;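 note: 0% = DMSO vehicle and 100% = positive control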
# MPTP swell DR = MPTP inhibition, dose response swelling confirmation; shares compounds with MPTP block; isolated mitochondria swelling, absorbance; IC50, µM; 780 compounds, 58% hits; in the data active = IC50 below about 20 µM
# MPTP cs DR = active in counter-screen for permeability transition pore inhibitors. shares compounds with MPTP block. IC50, µM. isolated mitochondria counterscreen, fluorescence read-out. 780 compounds, 49% hits; in the data active = IC50 below about 80 µM
# Starred values were filed as active, the others as inactive; i = inactive; . = no result given; ! = not active in a repeat.
SMILES,WT yeast gro inh,CHOP inhibitor,EBV gp42 block,GRIN3A LBD mod,TbMetRS inhib,MPTP block,MPTP counter,others
O=c1oc2ccccc2c(Nc2ccc3ccccc3c2)c1[N+](=O)[O-],-10,8,26,2,0,62*,78*,
O=C(CCC(=O)NNC(=O)c1ccc([N+](=O)[O-])cc1)NCc1ccccc1,18,16,-18,-4,0,0,.,
Brc1ccc(N/N=C(/N=Nc2nn[nH]n2)c2ccccc2)cc1,16,71*,-7,4,-1,85*,30*,
COc1ccc(-c2ccc(C(=O)Nc3cccc(C(C)=O)c3)c3occc23)c(C)c1,.,.,.,.,0,0,.,
COCCCNC(=S)N1CCN(c2nc(-c3ccc(Cl)cc3)cs2)CC1,.,.,.,.,0,76*,78*,
CCOC(=O)c1sc(NC(=O)c2cccc(S(=O)(=O)N3CCc4ccccc43)c2)c(C#N)c1C,.,95*,-26,21*,0,91*,86*,
FC(F)(F)c1cc(CCN2CCNC[C@@H]2Cc2ccccc2)cc(C(F)(F)F)c1,.,.,.,-4,0,92*,-22,
O=C(Nc1ccccc1OC(F)(F)F)c1ccc([N+](=O)[O-])cc1,26,-5,-14,1,0,1,.,
Cc1ccc(N=Nc2c(N)[nH]n3c(=O)cc(C)nc23)cc1,-11,25,-7,1,-1,3,.,
COCCN(Cc1cc2cc(C)ccc2n2nnnc12)C(=S)Nc1ccccc1C,-16,-16,8,0,-1,-2,.,
Cc1ccc2nc(SCc3nc4c(cnn4-c4ccccc4)c(=O)[nH]3)[nH]c2c1,4,73*,-17,-2,-1,73*,85*,
Cc1ccc(C(C)C)c(OCC(=O)NN=C2CCCC2)c1,15,39,-4,-1,0,1,.,
Cc1cc(C)c2sc(N(CCCN(C)C)C(=O)c3ccc(S(=O)(=O)N4CCCc5ccccc54)cc3)nc2c1,.,.,.,2,-1,64*,-16,
Cc1ccc(/C=C2\SC(=S)N(CCC(=O)NNC(=O)c3cccnc3)C2=O)cc1,1,37,-35,10,-1,65*,59*,
OCCN1CCN(CCCN2c3ccccc3Sc3ccc(Cl)cc32)CC1,96*,8,2,-6,-1,53*,-22,
CCOC(=O)COc1ccc(Br)cc1/C=C1\SC(N)=NC1=O,.,.,.,-2,0,0,.,
CCc1c(C(=O)Nc2ccc(OC)c(Cl)c2)[nH]c(C)c1C(C)=O,13,86*,13,-9,1,88*,95*,
COc1cccc(NC(=O)N2CCN(C(=O)C(Cc3ccc(OC)c(OC)c3)NC(C)=O)CC2)c1 (stereo not given),-3,-2,-4,2,-1,-1,.,
CCOc1cc(/C=N\NC(=O)c2c(C)nc3ccccn23)ccc1O,.,.,.,2,0,1,.,
Cc1cc(=O)[nH]c(SCC(=O)C23CC4CC(CC(C4)C2)C3)c1C#N,-4,-2,-5,-9,-1,85*,84*,
Cc1ccccc1OCC(=O)OCC(=O)Nc1ccc2c(c1)OCCO2,.,.,.,0,0,1,.,
Oc1ccc(Cl)cc1-c1cc(-c2ccccc2Cl)[nH]n1,37,-27,10,10,-1,61*,67*,
O=C(OCC(=O)N1CCCc2ccccc21)c1cc(S(=O)(=O)N2CCOCC2)ccc1Cl,.,.,.,.,0,-1,.,
COC(=O)Cc1ccc(NC(=S)NCc2ccc(F)cc2)cc1,-2,10,1,-3,0,3,.,
CCN(CC)CCn1c(=N)n(CC(O)COc2cccc(C)c2)c2ccccc21 (stereo not given),8,6,-7,-2,0,71*,-4,MPTP swell DR=4.5*;MPTP cs DR=66*
SMILES,WT yeast gro inh,CHOP inhibitor,EBV gp42 block,GRIN3A LBD mod,TbMetRS inhib,MPTP block,MPTP counter,others
COc1ccc(NCc2nc3ccccc3n2CCOc2ccc(C)cc2)cc1,71*,58,9,-2,-1,70*,37*,
CCc1nnc(NC(=O)c2ccc(S(=O)(=O)N(C)Cc3ccccc3)cc2)o1,.,.,.,-5,-1,-2,.,
CC(C)c1ccc(OCC(=O)N2CCCCCC2)c(Br)c1,11,-20,-2,1,1,2,.,
CCOC(=O)C1CCCN(S(=O)(=O)c2ccc(S(=O)(=O)N3CCCC3)cc2)C1 (stereo not given),.,.,.,1,0,62*,74*,
COc1cccc(CN(CC2CCCO2)S(=O)(=O)c2ccc(S(=O)(=O)NCC3CCCO3)cc2)c1OC (stereo not given),3,6,-27,3,-1,0,.,
CCOC(=O)C1CCCN(CCC(=O)Nc2ccc3c(c2)CCC3)C1 (stereo not given),-2,20,-25,-1,-1,3,.,
CCCCCCCCCc1nc2sc3c(c2c(=O)n1NC(=O)c1ccc([N+](=O)[O-])cc1)CC(C)(C)OC3,64*,21,-17,24*,0,98*,64*,
CC(=O)Cc1nsc(NC(=O)c2ccc(-c3ccc(Cl)cc3Cl)o2)n1,31,13,-5,6,-1,54*,38*,
CCOC(=O)c1ccc(NC(=O)Nn2cnnc2)cc1,.,.,.,0,0,1,.,
COC(=O)c1nc(C(=O)OC)c(C(=O)OC)nc1C(=O)OC,-3,18,-12,1,0,3,.,
COC(=O)C1=C(C)N(c2ccc(C)c(C)c2)/C(=C/c2ccco2)C1=O,7,0,5,-2,-1,6,.,
Cc1c(O)ccc2c(CN(C)Cc3ccccc3)cc(=O)oc12,.,30,8,0,0,84*,62*,
Cn1nc(CC(=O)Nc2cccc3ncccc23)c2ccccc2c1=O,4,52,-4,1,0,86*,25*,
COc1ccc(CCNS(=O)(=O)c2cn(C)cn2)cc1OC,.,.,.,-2,0,-1,.,
Cn1c(=O)c(C#N)c(-c2ccc(F)cc2)c2cc(C(=O)c3cc(Cl)cc(Cl)c3O)cnc21,.,56,-3,12*,0,95*,60*,
NC(=O)COC(=O)c1ccc2c(c1)S(=O)(=O)N=C1CCCCCN12,-3,-6,-5,-7,0,-1,.,
CC1CCc2nc3sc4c(c3c(N)c2C1)CCCC4 (stereo not given),28,27,-4,-9,1,88*,81*,
CCOc1ccc2[nH]c3c(NCCC(C)C)ncnc3c2c1,.,.,.,-5,2,78*,67*,
Clc1ccc(N2CCN(/N=C/c3ccncc3)CC2)cc1,.,33,-9,0,-1,61*,50*,

# Screening data deposited in PubChem by several laboratories.
